Reference: ChEMBL document CHEMBL1128448, “Synthesis and antifungal activity of new azole derivatives containing an N-acylmorpholine ring” (1995)
In brackets after ≈: the same amount, converted by molar mass.

Legend:
Type in all cases: functional
Mus musculus [1] = assay: In vivo evaluation of % survival rate after peroral administration on 3rd day at dose 0.5 mg/kg(as a water solution in (hydroxypropyl -beta-cyclodextrin)); details: route oral
Outline: (§1)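 Groups of 10 male mice were infected iv with 0.2 mL of C. albicans at (2-8) × 10^7 cfu/mL. Oral doses were given at 1, 4 and 24 h post-infection. Vehicle-only controls were included, with at least 90% control mortality by day 3. Percent survival was recorded on days 3, 5, 7 and 9.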

Candida parapsilosis [2] = assay: Evaluation of In vitro antifungal activity against Candida parapsilosis ATCC 22019 by broth macro dilution method; details: Lodderomyces parapsilosis
Outline: (§2)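 Yeast MIC and MFC by broth macrodilution per NCCLS M27-P in RPMI-1640 buffered with 0.165 M MOPS. Fluconazole in sterile water, other drugs in DMSO. C. parapsilosis ATCC 22019 is the reference strain in each run. MIC is the lowest concentration with turbidity ≤ the 80% inhibition standard. For MFC, 0.04 mL from clear tubes is plated on Sabouraud agar; MFC is the lowest concentration giving ≤1 colony.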

Pichia kudriavzevii [3] = assay: Evaluation of In vitro antifungal activity against Candida krusei 70 by broth macro dilution method; outline: as §2
Mus musculus [4] = assay: In vivo evaluation of % survival rate after peroral administration on 7th day at dose 0.5 mg/kg(as a water solution in (hydroxypropyl -beta-cyclodextrin)); details: route oral; outline: as §1
Candida albicans [5] = assay: In vitro evaluation of minimum inhibitory concentration against Candida albicans 76
Outline: (§3)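 Stocks are 800 μg/mL in 50% ethanol. Each plate gets 10 μL of inoculum at 10^5 cfu/mL. Incubation at 25 °C, 48 h for yeasts and 120 h for dermatophytes and molds. Organisms are ATCC strains or clinical isolates.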

Kluyveromyces marxianus [6] = assay: Evaluation of In vitro antifungal activity against Candida pseudotropicalis ATCC 28838 by broth macro dilution method; outline: as §2
Candida tropicalis [7] = assay: In vitro evaluation of minimum inhibitory concentration against Candida tropicalis 2.11; outline: as §3
Candida albicans [8] = assay: Evaluation of In vitro antifungal activity against Candida albicans 406 by broth macro dilution method; outline: as §2
Pichia kudriavzevii [9] = assay: Evaluation of In vitro antifungal activity against Candida krusei C64 by broth macro dilution method; outline: as §2
Candida albicans [10] = assay: Evaluation of In vitro antifungal activity against Candida albicans C56 by broth macro dilution method; outline: as §2
Candida albicans [11] = assay: Evaluation of In vitro antifungal activity against Candida albicans 2.01 by broth macro dilution method; outline: as §2
[12] = tested on: Meyerozyma guilliermondii; assay: In vitro evaluation of minimum inhibitory concentration against Candida guilliermondii 26; outline: as §3
Candida tropicalis [13] = assay: Evaluation of In vitro antifungal activity against Candida tropicalis 50 by broth macro dilution method; outline: as §2
Kluyveromyces marxianus [14] = assay: In vitro evaluation of minimum inhibitory concentration against Candida pseudotropicalis 13; outline: as §3
Candida parapsilosis [15] = assay: Evaluation of In vitro antifungal activity against Candida parapsilosis ATCC 141095 by broth macro dilution method; details: Lodderomyces parapsilosis; outline: as §2
Aspergillus fumigatus = assay: In vitro evaluation of minimum inhibitory concentration against Aspergillus fumigatus 33; outline: as §3
Candida parapsilosis [16] = assay: Evaluation of In vitro antifungal activity against Candida parapsilosis C74 by broth macro dilution method; details: Lodderomyces parapsilosis; outline: as §2
Nakaseomyces glabratus = assay: Evaluation of In vitro antifungal activity against Torulopsis glabrata 78 by broth macro dilution method; outline: as §2
Mus musculus [17] = assay: In vivo evaluation of % survival rate after peroral administration on 5th day at dose 0.5 mg/kg(as a water solution in (hydroxypropyl -beta-cyclodextrin)); details: route oral; outline: as §1
Candida albicans [18] = assay: Evaluation of In vitro antifungal activity against Candida albicans ATCC 10231 by broth macro dilution method; outline: as §2
Trichophyton rubrum = assay: IIn vitro evaluation of minimum inhibitory concentration against Trichophyton rubrum 90; outline: as §3
Mus sp. = assay: In vivo evaluation of % survival rate after peroral administration on 9th day at dose 1 mg/kg; details: route oral, 1 mg/kg
Candida parapsilosis [19] = assay: Evaluation of In vitro antifungal activity against Candida parapsilosis 2.07 by broth macro dilution method; details: Lodderomyces parapsilosis; outline: as §2

Compound C[C@H]1N(C(=O)c2ccc(C(F)(F)F)cc2)CCO[C@@]1(Cn1cncn1)c1ccc(F)cc1F (stereo in doubt; (-)-41) has a survival at 0.5 mg/kg (Mus musculus [1]) of 100%, an MFC (Candida parapsilosis [2]) of 4 µg/mL (≈ 8.58 µM) and an MIC (Candida parapsilosis [2]) of 2 µg/mL (≈ 4.29 µM). The MFC (Pichia kudriavzevii [3]) was > 64 µg/mL, the MIC (Pichia kudriavzevii [3]) was 32 µg/mL (≈ 68.6 µM) and the survival at 0.5 mg/kg (Mus musculus [4]) was 60%. It also gave an MIC (Candida albicans [5]) of 1.25 µg/mL (≈ 2.68 µM), an MFC (Kluyveromyces marxianus [6]) of 32 µg/mL (≈ 68.6 µM) and an MIC (Candida tropicalis [7]) of 40 µg/mL (≈ 85.8 µM). For the same compound, the MFC (Candida albicans [8]) was > 64 µg/mL, the MIC (Candida albicans [8]) was 0.25 µg/mL (≈ 0.536 µM) and the MFC (Pichia kudriavzevii [9]) was > 64 µg/mL. The MIC (Pichia kudriavzevii [9]) was 32 µg/mL (≈ 68.6 µM), the MFC (Candida albicans [10]) was > 64 µg/mL and the MIC (Candida albicans [10]) was 0.125 µg/mL (≈ 0.268 µM). The MFC (Candida albicans [11]) was > 64 µg/mL, the MIC (Candida albicans [11]) was 0.25 µg/mL (≈ 0.536 µM) and the MIC [12] was 20 µg/mL (≈ 42.9 µM). The MFC (Candida tropicalis [13]) was > 64 µg/mL, the MIC (Candida tropicalis [13]) was 16 µg/mL (≈ 34.3 µM) and the MIC (Kluyveromyces marxianus [14]) was 40 µg/mL (≈ 85.8 µM). The MFC (Candida parapsilosis [15]) was > 64 µg/mL, the MIC (Candida parapsilosis [15]) was 32 µg/mL (≈ 68.6 µM) and the MIC (Aspergillus fumigatus) was 40 µg/mL (≈ 85.8 µM). The MFC (Candida parapsilosis [16]) was 8 µg/mL (≈ 17.2 µM), the MIC (Candida parapsilosis [16]) was 0.5 µg/mL (≈ 1.07 µM) and the MFC (Nakaseomyces glabratus) was > 64 µg/mL. For the same compound, the MIC (Nakaseomyces glabratus) was 16 µg/mL (≈ 34.3 µM), the survival at 0.5 mg/kg (Mus musculus [17]) was 100% and the MFC (Candida albicans [18]) was > 64 µg/mL. It also gave an MIC (Candida albicans [18]) of 0.25 µg/mL (≈ 0.536 µM), an MIC (Trichophyton rubrum) of 10 µg/mL (≈ 21.4 µM) and a Survival (Mus sp.) of 70%. For the same compound, the MFC (Candida parapsilosis [19]) was > 64 µg/mL and the MIC (Candida parapsilosis [19]) was 1 µg/mL (≈ 2.14 µM).
